In ChEMBL document CHEMBL1153847, “Synthesis and in vitro cytotoxic evaluation of novel 3,4,5-trimethoxyphenyl substituted beta-carboline derivatives” (Eur J Med Chem, 2009) one finds IC50 data, which are given here for 24 compounds.

A value given as a limit tells only on which side of the number the result lay.

Common to all, as to assay type: functional, cell-based
One test relates to HepG2. Briefly: Cytotoxicity against human HepG2 cells by MTT assay. The gist of the method:
(§1)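 Cells grown in RPMI-1640 with 10% (v/v) fetal calf serum, penicillin and streptomycin, at 37 °C in humidified 5% CO2. Compounds dissolved as DMSO stocks, with final DMSO in the medium at 2% (v/v) or lower. Run in 96-well microtitre cultures with MTT staining, following a published procedure with slight modification.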
Background: Tetrazolium assays rely on reduction of a dye to a coloured formazan, in cell work by metabolically active cells.

The next test has as its system Bel-7402. The test is described as follows: Cytotoxicity against human Bel7402 cells by MTT assay. An outline of the steps: as §1
A further test concerns MCF7. Briefly: Cytotoxicity against human MCF7 cells by MTT assay. An outline of the steps:
as §1

Another test has as its system HeLa. The test is described as follows: Cytotoxicity against human HeLa cells by MTT assay. An outline of the steps:
as §1

In another test the test system is BGC-823. The test is described as follows: Cytotoxicity against human BGC823 cells by MTT assay. An outline of the steps:
as §1

Broadly, the IC50 is the concentration at which inhibition is half-maximal. `COc1cc(-c2nc(C(=O)O)cc3c4ccccc4n(C)c23)cc(OC)c1OC`: the concentration for half-maximal inhibition (IC50) with HepG2 is over 100 µM; with Bel-7402, over 100 µM; in the test on MCF7, over 100 µM; in the test on HeLa it was over 100 µM; with BGC-823, 91.1 µM.
In the case of `CCCCn1c2ccccc2c2cc(C(=O)O)nc(-c3cc(OC)c(OC)c(OC)c3)c21`, the IC50 is over 100 µM in the test on HepG2; over 100 µM with Bel-7402; over 100 µM with MCF7; over 100 µM in the test with HeLa; 51.1 µM in the test with BGC-823.
As to `CCn1c2ccccc2c2cc(C(=O)NCCO)nc(-c3cc(OC)c(OC)c(OC)c3)c21`, the IC50 in the test on HepG2 was over 100 µM; in the test with Bel-7402 it was over 100 µM; in the test with MCF7, 53.8 µM; with HeLa, over 100 µM; in the test with BGC-823 it was 74.7 µM.
On to `CCCCn1c2ccccc2c2cc(C(=O)NCCO)nc(-c3cc(OC)c(OC)c(OC)c3)c21`, for which the IC50 with HepG2 is 87.4 µM; in the test on Bel-7402, over 100 µM; in the test with MCF7 it was 31.6 µM; with HeLa, over 100 µM; in the test with BGC-823 it was 37.2 µM.
With `COc1cc(-c2nc(CO)cc3c4ccccc4n(C)c23)cc(OC)c1OC`, the half-inhibitory concentration (IC50) in the test with HepG2, in the test on Bel-7402, with MCF7, in the test on HeLa and in the test with BGC-823 was over 100 µM each time.
As to `CCn1c2ccccc2c2cc(C=O)nc(-c3cc(OC)c(OC)c(OC)c3)c21`, the concentration for half-maximal inhibition (IC50) in the test on HepG2, in the test with Bel-7402, in the test with MCF7, with HeLa and with BGC-823 was over 100 µM each time.
For `COc1cc(-c2nc(C=O)cc3c4ccccc4n(CCCc4ccccc4)c23)cc(OC)c1OC`, the IC50 with HepG2, in the test with Bel-7402, in the test on MCF7, in the test with HeLa and in the test with BGC-823 was over 100 µM throughout.
In the case of `COc1cc(-c2nccc3c2[nH]c2ccccc23)cc(OC)c1OC`, the concentration for half-maximal inhibition (IC50) with HepG2 stood at 63.2 µM; in the test with Bel-7402, 43.8 µM; in the test on MCF7, 31.7 µM; in the test on HeLa, 19.6 µM; with BGC-823 it was 43.1 µM.
The matching figures for `COc1cc(-c2nccc3c4ccccc4n(C)c23)cc(OC)c1OC`: 86.8 µM, 91.1 µM, 74.2 µM, 71.8 µM and 43.2 µM.
The matching figures for `CCn1c2ccccc2c2ccnc(-c3cc(OC)c(OC)c(OC)c3)c21`: over 100 µM, 43.9 µM, 72.7 µM, 50.9 µM and 35.2 µM.
The matching figures for `CCCCn1c2ccccc2c2ccnc(-c3cc(OC)c(OC)c(OC)c3)c21`: 51.9 µM, 42.5 µM, 51.8 µM, 44.2 µM and 27.5 µM.
Turning to `CCn1c2ccccc2c2cc(CO)nc(-c3cc(OC)c(OC)c(OC)c3)c21`, the concentration for half-maximal inhibition (IC50) with HepG2, with Bel-7402, with MCF7, with HeLa and in the test with BGC-823 was over 100 µM in each case.
`CCOC(=O)c1cc2c([nH]c3ccccc32)c(-c2cc(OC)c(OC)c(OC)c2)n1`: the IC50 is over 100 µM in the test on HepG2; over 100 µM with Bel-7402; 92.3 µM in the test on MCF7; over 100 µM in the test with HeLa; 96.6 µM in the test on BGC-823.
For the compound `CCOC(=O)c1cc2c3ccccc3n(C)c2c(-c2cc(OC)c(OC)c(OC)c2)n1`, the half-inhibitory concentration (IC50) in the test on HepG2 was over 100 µM; in the test with Bel-7402, over 100 µM; in the test with MCF7, over 100 µM; with HeLa, over 100 µM; in the test with BGC-823 it was 56.6 µM.
As to `CCCCn1c2ccccc2c2cc(C(=O)OCC)nc(-c3cc(OC)c(OC)c(OC)c3)c21`, the half-maximal inhibitory concentration (IC50) is over 100 µM in the test with HepG2; over 100 µM in the test with Bel-7402; 43.6 µM with MCF7; over 100 µM in the test with HeLa; 27.3 µM in the test on BGC-823.
Take `CCOC(=O)c1cc2c3ccccc3n(CCCc3ccccc3)c2c(-c2cc(OC)c(OC)c(OC)c2)n1`: the IC50 was over 100 µM with HepG2; over 100 µM with Bel-7402; over 100 µM in the test with MCF7; over 100 µM with HeLa; 95.4 µM in the test on BGC-823.
Consider `COc1cc(-c2nc(CO)cc3c4ccccc4n(CCCc4ccccc4)c23)cc(OC)c1OC`, for which the IC50 in the test on HepG2, with Bel-7402, with MCF7, in the test on HeLa and in the test with BGC-823 was over 100 µM each time.
In the case of `COc1cc(-c2nc(C(=O)NCCO)cc3c4ccccc4n(C)c23)cc(OC)c1OC`, the IC50 in the test on HepG2 is over 100 µM; in the test with Bel-7402 it was over 100 µM; with MCF7 it was 95.5 µM; in the test on HeLa it was over 100 µM; in the test with BGC-823, 90.9 µM.
Take `CCn1c2ccccc2c2cc(C(=O)O)nc(-c3cc(OC)c(OC)c(OC)c3)c21`: the IC50 with HepG2 was over 100 µM; in the test with Bel-7402, 61.4 µM; in the test with MCF7, over 100 µM; in the test with HeLa it was over 100 µM; in the test on BGC-823, 66.5 µM.
With `CCOC(=O)c1cc2c3ccccc3n(CC)c2c(-c2cc(OC)c(OC)c(OC)c2)n1`, the IC50 with HepG2 was over 100 µM; with Bel-7402, over 100 µM; in the test with MCF7, over 100 µM; in the test with HeLa it was over 100 µM; with BGC-823, 53.2 µM.
As to `CCCCn1c2ccccc2c2cc(CO)nc(-c3cc(OC)c(OC)c(OC)c3)c21`, the IC50 in the test on HepG2, in the test with Bel-7402, in the test with MCF7, in the test on HeLa and in the test on BGC-823 was over 100 µM in each case.
As to `COc1cc(-c2nc(C=O)cc3c4ccccc4n(C)c23)cc(OC)c1OC`, the 50% inhibitory concentration (IC50) in the test with HepG2, in the test with Bel-7402, in the test with MCF7, in the test with HeLa and in the test with BGC-823 was over 100 µM throughout.
Turning to `CCCCn1c2ccccc2c2cc(C=O)nc(-c3cc(OC)c(OC)c(OC)c3)c21`, the IC50 in the test on HepG2, in the test on Bel-7402, with MCF7, with HeLa and in the test with BGC-823 was over 100 µM in each case.
Turning to `COc1ccc2c(c1)[nH]c1c(C)nccc12` [HARMINE], the IC50 was 46 µM in the test with HepG2; 54 µM in the test on Bel-7402; 72 µM in the test on MCF7; 60 µM in the test on HeLa; 68 µM in the test on BGC-823.
